Test results from ChEMBL document CHEMBL1122868, “New antiallergic pyrano [3,2-g]quinoline-2,8-dicarboxylic acids with potential for the topical treatment of asthma” (1985).
The source made the active and inactive calls. The rule behind the calls is not given here.

Key:
[1] = organism: Rattus norvegicus; test: Potency ratio to that of sodium cromoglycate (1.0) using PCA test.; type: functional
Outline: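 Passive cutaneous anaphylaxis in female rats sensitized with reaginic anti-egg albumin serum and challenged i.v. at 24 h with antigen plus Evans Blue. Compound in saline was co-injected with antigen; groups of five. Sodium cromoglycate ID50 was determined in each experiment. Potency ratio = ID50(sodium cromoglycate)/ID50(compound), with ID50s from regression lines of inhibition against log dose.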

[2] = tested on: Canis familiaris; test: Activity index was evaluated by dog hypotension screen assay at 20 ug/Kg per min for 15 min; type: functional, Canis lupus familiaris
[3] = organism: Rattus norvegicus; test: Inhibitory dose by PCA test […].; type: functional; conditions: read-out: ID50 (the source's name)
Outline: (§1)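 Rat passive cutaneous anaphylaxis. Female rats (100 g) sensitized intradermally with 0.1 mL rat anti-egg albumin reaginic serum diluted in saline. After 24 h, rats were challenged i.v. with egg albumin, Evans Blue and saline, with the compound in saline given in the same injection. Reactions measured at 20 min; groups of five. ID50 taken from a log-dose regression of 20–80% inhibition.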

[4] = tested on: Canis familiaris; test: Percent inhibition by dog hypotension screen assay at 10 ug/Kg per min for 15 min.; type: functional; conditions: Canis lupus familiaris, 0.25 h
[5] = tested on: Canis familiaris; test: Activity index by dog hypotension screen assay at 10 ug/Kg per min for 15 min.; type: functional, Canis lupus familiaris
[6] = tested on: Canis familiaris; test: Percent inhibition was evaluated by dog hypotension screen assay at 50 ug/Kg per min for 15 min; type: functional; conditions: Canis lupus familiaris, 0.25 h
[7] = tested on: Canis familiaris; test: Activity index was evaluated by dog hypotension screen assay at 50 ug/Kg per min for 15 min; type: functional, Canis lupus familiaris
[8] = organism: Rattus norvegicus; test: Ability to inhibit histamine release from rat peritoneal mast cells.; type: functional
[9] = tested on: Monkey; test: (§2) Ability to inhibit histamine release from monkey lung lavage cells; type: functional; conditions: Cercopithecidae, in Primates
[10] = organism: Canis familiaris; test: Relative activity in dog hypotension; type: functional, Canis lupus familiaris
[11] = organism: Rattus norvegicus; test: Compound was evaluated to induce phosphorylation of the 78000 molecular weight mast cell protein; Active to induce phosphorylation; type: functional
[12] = tested on: Monkey; test: as §2; type: functional, Cercopithecidae
[13] = organism: Rattus norvegicus; test: Ability to inhibit histamine release from rat peritoneal mast cells using PCA assay.; type: functional; outline: as §1
[14] = organism: Rattus norvegicus; test: Ability to inhibit histamine release from rat peritoneal mast cells; type: functional
[15] = tested on: Canis familiaris; test: Percent inhibition was evaluated by dog hypotension screen assay at 10 ug/Kg per min for 15 min; inactive; type: functional, organism-based; conditions: Canis lupus familiaris
Outline: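 In anaesthetized beagles (pentobarbitone 30 mg/kg i.v.), hypotensive responses to a standardized bolus of sodium cromoglycate were established. Test compound was infused i.v. for 15 min, and the cromoglycate bolus was repeated at the end of the infusion and every 30 min over 3 h. Percent inhibition was expressed as area under the curve over 3 h; single experiments.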

## CCCc1c2nc(C(=O)[O-])cc(N)c2cc2c(=O)cc(C(=O)[O-])oc12.[Na+].[Na+]
[1]
  Potency ratio: 8.25
[2]
  Activity index: 4.1
[3]
  ED50: 0.31 mg/kg

## CCCc1c2nc(C(=O)[O-])cc(S(=O)(=O)c3ccccc3)c2cc2c(=O)cc(C(=O)[O-])oc12.[Na+].[Na+]
[1]
  Potency ratio: 9.9
[4]
  inhibition in vivo at 10 µg/kg/min: 39%
[3]
  ED50: 0.3 mg/kg
[5]
  Activity index: 3.9

## CCCc1c2oc(C(=O)[O-])cc(=O)c2cc2c(=O)cc(C(=O)[O-])n(C)c12.[Na+].[Na+]
[1]
  Potency ratio: 6.6
[4]
  inhibition in vivo at 10 µg/kg/min: 55%
[3]
  ED50: 0.21 mg/kg
[5]
  Activity index: 5.5

## CCn1c(C(=O)[O-])cc(=O)c2cc3c(=O)cc(C(=O)[O-])oc3cc21.[Na+].[Na+]
[1]
  Potency ratio: 0.16
[4]
  inhibition in vivo at 10 µg/kg/min: 76%
[3]
  ED50: 10 mg/kg
[5]
  Activity index: 7.6

## CCCc1c2nc(C(=O)[O-])cc(Oc3ccccc3)c2cc2c(=O)cc(C(=O)[O-])oc12.[Na+].[Na+]
[1]
  Potency ratio: 1.75
[4]
  inhibition in vivo at 10 µg/kg/min: 68%
[3]
  ED50: 1.12 mg/kg
[5]
  Activity index: 6.8

## CCCc1c2nc(C(=O)O)cc(C)c2cc2c(=O)cc(C(=O)O)oc12
[1]
  Potency ratio: 2.97
[4]
  inhibition in vivo at 10 µg/kg/min: 66%
[3]
  ED50: 0.71 mg/kg
[5]
  Activity index: 6.6

## CCCc1c2nc(C(=O)[O-])cc(Br)c2cc2c(=O)cc(C(=O)[O-])oc12.[Na+].[Na+]
[1]
  Potency ratio: 4.62
[4]
  inhibition in vivo at 10 µg/kg/min: 48%
[3]
  ED50: 0.55 mg/kg
[5]
  Activity index: 4.8

## CCCc1c2nc(C(=O)[O-])cc(OCC)c2cc2c(=O)cc(C(=O)[O-])oc12.[Na+].[Na+]
[1]
  Potency ratio: 8.47
[4]
  inhibition in vivo at 10 µg/kg/min: 32%
[3]
  ED50: 0.3 mg/kg
[5]
  Activity index: 3.2

## CCCc1c2oc(C(=O)[O-])cc(=O)c2cc2c(=O)cc(C(=O)[O-])n(CCC)c12.[Na+].[Na+]
[1]
  Potency ratio: 0.43
[4]
  inhibition in vivo at 10 µg/kg/min: 28%
[3]
  ED50: 3.71 mg/kg
[5]
  Activity index: 2.8

## CC(C)CCn1c(C(=O)O)cc(=O)c2cc3c(=O)cc(C(=O)O)oc3cc21
[1]
  Potency ratio: 0.54
[3]
  ED50: 2.05 mg/kg
[6]
  inhibition in vivo at 50 µg/kg/min: 68%
[7]
  Activity index: 1.4

## CCCc1c2nc(C(=O)[O-])ccc2cc2c(=O)cc(C(=O)[O-])oc12.[Na+].[Na+]
[1]
  Potency ratio: 0.35
[4]
  inhibition in vivo at 10 µg/kg/min: 38%
[3]
  ED50: 7.11 mg/kg
[5]
  Activity index: 3.8

## C=CCc1c2nc(C(=O)[O-])cc(Cl)c2cc2c(=O)cc(C(=O)[O-])oc12.[Na+].[Na+]
[1]
  Potency ratio: 1.09
[4]
  inhibition in vivo at 10 µg/kg/min: 21%
[3]
  ED50: 2.4 mg/kg
[5]
  Activity index: 2.1

## CCCc1c2oc(C(=O)[O-])cc(=O)c2cc2c(=O)cc(C(=O)[O-])n(CC)c12.[Na+].[Na+] [NEDOCROMIL SODIUM]
[8]
  Potency: 1
[1]
  Potency ratio: 1.1
[4]
  inhibition in vivo at 10 µg/kg/min: 60%
[9]
  IC30: 5.2 µM
[3]
  ED50: 0.95 mg/kg
[10]
  Relative activity: 1.9
[5]
  Activity index: 6
[11]
  Potency: Active to induce phosphorylation
[12]
  Relative potency: 190
[13]
  Potency: 1.1

## CCCc1c2nc(C(=O)[O-])cc(O)c2cc2c(=O)cc(C(=O)[O-])oc12.[Na+].[Na+]
[1]
  Potency ratio: 80
[4]
  inhibition in vivo at 10 µg/kg/min: 65%
[3]
  ED50: 0.03 mg/kg
[5]
  Activity index: 6.5

## CCCc1c2nc(C(=O)[O-])cc(O)c2cc2c(=O)ccoc12.[Na+]
[1]
  Potency ratio: 6.5
[3]
  ED50: 0.78 mg/kg

## CCCc1c2nc(C(=O)[O-])cc(NCC)c2cc2c(=O)cc(C(=O)[O-])oc12.[Na+].[Na+]
[1]
  Potency ratio: 13.8
[4]
  inhibition in vivo at 10 µg/kg/min: 42%
[3]
  ED50: 0.18 mg/kg
[5]
  Activity index: 4.2

## O=C([O-])c1cc(O)c2cc3c(=O)cc(C(=O)[O-])oc3cc2n1.[Na+].[Na+]
[1]
  Potency ratio: 11.6
[4]
  inhibition in vivo at 10 µg/kg/min: 78%
[3]
  ED50: 0.22 mg/kg
[5]
  Activity index: 7.8

## CCCc1c(C(=O)[O-])nc2c(CCC)c3oc(C(=O)[O-])cc(=O)c3cc2c1O.[Na+].[Na+]
[1]
  Potency ratio: 10.9
[4]
  inhibition in vivo at 10 µg/kg/min: 6%
[3]
  ED50: 0.14 mg/kg
[5]
  Activity index: 0.6

## CCCc1c2nccc(O)c2cc2c(=O)cc(C(=O)[O-])oc12.[Na+]
[1]
  Potency ratio: 0.35
[3]
  ED50: 6.03 mg/kg

## CCCc1c2nc(C(=O)[O-])cc(NC)c2cc2c(=O)cc(C(=O)[O-])oc12.[Na+].[Na+]
[1]
  Potency ratio: 7.13
[14]
  Potency: 6
[2]
  Activity index: 4
[9]
  IC30: 28.5 µM
[3]
  ED50: 0.22 mg/kg
[10]
  Relative activity: 1.25
[11]
  Potency: Active to induce phosphorylation
[12]
  Relative potency: 35
[13]
  Potency: 7.1

## CCCc1c2nc(C(=O)[O-])cc(N(C)C(C)=O)c2cc2c(=O)cc(C(=O)[O-])oc12.[Na+].[Na+]
[1]
  Potency ratio: 0.88
[2]
  Activity index: 1
[3]
  ED50: 4.02 mg/kg

## CCCc1c(C(=O)[O-])nc2c(CCC)c3oc(C(=O)[O-])cc(=O)c3cc2c1Cl.[Na+].[Na+]
[1]
  Potency ratio: 1.14
[3]
  ED50: 2.45 mg/kg
[5]
  Activity index: 0
[15]
  inhibition: inactive

## O=C([O-])c1cc(Cl)c2cc3c(=O)cc(C(=O)[O-])oc3cc2n1.[Na+].[Na+]
[1]
  Potency ratio: 0.72
[3]
  ED50: 4.23 mg/kg
[5]
  Activity index: 0
[15]
  inhibition: inactive

## Cc1c2nc(C(=O)[O-])cc(O)c2cc2c(=O)cc(C(=O)[O-])oc12.[Na+].[Na+]
[1]
  Potency ratio: 12.7
[4]
  inhibition in vivo at 10 µg/kg/min: 66%
[3]
  ED50: 0.11 mg/kg
[5]
  Activity index: 6.6

## CCCc1c2nccc(Cl)c2cc2c(=O)cc(C(=O)[O-])oc12.[Na+]
[1]
  Potency ratio: 0.2
[4]
  inhibition in vivo at 10 µg/kg/min: 48%
[3]
  ED50: 5.38 mg/kg
[5]
  Activity index: 4.8

## CCCc1c2nc(C(=O)[O-])cc(OC)c2cc2c(=O)cc(C(=O)[O-])oc12.[Na+].[Na+]
[1]
  Potency ratio: 8.35
[4]
  inhibition in vivo at 10 µg/kg/min: 43%
[3]
  ED50: 0.3 mg/kg
[5]
  Activity index: 4.3

## CCCc1c2nc(C(=O)[O-])cc(N3CCCC3)c2cc2c(=O)cc(C(=O)[O-])oc12.[Na+].[Na+]
[1]
  Potency ratio: 4.13
[4]
  inhibition in vivo at 10 µg/kg/min: 57%
[3]
  ED50: 0.86 mg/kg
[5]
  Activity index: 5.7

## CCCc1c2nc(C(=O)[O-])cc(Sc3ccccc3)c2cc2c(=O)cc(C(=O)[O-])oc12.[Na+].[Na+]
[1]
  Potency ratio: 1.78
[4]
  inhibition in vivo at 10 µg/kg/min: 66%
[3]
  ED50: 1.87 mg/kg
[5]
  Activity index: 6.6

## CC=Cc1c2oc(C(=O)O)cc(=O)c2cc2c(=O)cc(C(=O)O)n(CC)c12
[4]
  inhibition in vivo at 10 µg/kg/min: 84%

## CCCc1c2nc(C(=O)[O-])cc(SCC)c2cc2c(=O)cc(C(=O)[O-])oc12.[Na+].[Na+]
[1]
  Potency ratio: 11.1
[4]
  inhibition in vivo at 10 µg/kg/min: 59%
[3]
  ED50: 0.14 mg/kg
[5]
  Activity index: 5.9

## CCCc1c2nc(C(=O)[O-])cc(Nc3ccccc3)c2cc2c(=O)cc(C(=O)[O-])oc12.[Na+].[Na+]
[1]
  Potency ratio: 3.47
[2]
  Activity index: 3
[3]
  ED50: 0.57 mg/kg

## CCCc1c2nc(C(=O)[O-])cc(Cl)c2cc2c(=O)cc(C(=O)[O-])oc12.[Na+].[Na+]
[4]
  inhibition in vivo at 10 µg/kg/min: 72%
[3]
  ED50: 1.38 mg/kg
[5]
  Activity index: 7.2
